APP 5'UTR act – activates APP 5'UTR luciferase reporter; SH-SY5Y APP 5'UTR luciferase reporter, luminescence; zero percent = DMSO vehicle wells; activation, % at 2 µM; 190,000 tested, 1% active; AID 1276;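 active = activation above a set limit, based on mean plus 3 SD of controls, cut at about 140% in these data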
Rad51 HR inh – blocks human Rad51 in homologous recombination | Q06609 | hRad51 DNA strand exchange, fluorescence dequenching | inhibition, % at 10 µM | 200,000 tested, 0.085% active | AID 1385;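 active = inhibition above 40% at the single screening dose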;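 note: 0% = DMSO control wells and 100% = blanks with heterologous ssDNA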
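Material: Human Rad51 nucleoprotein filaments preassembled on unlabelled ssDNA | Also added: Labelled 47-mer dsDNA for strand exchange | Dosing: Single dose, 10 µM final compound | Schedule: 30-min compound preincubation and 15-min exchange, both room temperature | Technique: Fluorescence dequenching at 485/520 nm | Measure: Percent inhibition relative to plate controls and blanks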
FLuc inh counter – counter-screen for luciferase assay inhibitors: firefly luciferase inhibition | P08659 | ATPLite firefly luciferase biochemical luminescence, 10 min | inhibition, % at 10 µM | 200,000 tested, 1.5% active | AID 1006;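 active = inhibition above about 50% when tested at 10 µM, limit read from the data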
Target sequence (P08659 whole entry, looked up): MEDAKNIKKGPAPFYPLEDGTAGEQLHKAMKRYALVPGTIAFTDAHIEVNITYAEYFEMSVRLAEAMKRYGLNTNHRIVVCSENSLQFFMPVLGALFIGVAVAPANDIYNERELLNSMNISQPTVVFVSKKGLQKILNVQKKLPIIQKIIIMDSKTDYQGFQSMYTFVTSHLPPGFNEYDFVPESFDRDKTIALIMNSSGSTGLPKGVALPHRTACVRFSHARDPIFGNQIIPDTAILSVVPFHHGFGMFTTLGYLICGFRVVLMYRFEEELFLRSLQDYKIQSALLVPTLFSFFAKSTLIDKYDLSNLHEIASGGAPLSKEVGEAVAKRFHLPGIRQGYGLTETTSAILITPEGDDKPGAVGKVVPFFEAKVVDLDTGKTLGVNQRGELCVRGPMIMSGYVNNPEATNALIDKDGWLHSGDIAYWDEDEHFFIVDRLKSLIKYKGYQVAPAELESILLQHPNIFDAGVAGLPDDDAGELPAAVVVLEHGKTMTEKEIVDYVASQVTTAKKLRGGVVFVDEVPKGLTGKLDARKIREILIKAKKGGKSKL
STAT1 act – increases IFN-gamma driven STAT1 reporter signal. AID 932. activation (% of control), % at 5.5 µM. NIH 3T3 STAT1-luciferase reporter, luminescence; 100% = IFN-gamma alone, no compound. 200,000 tested, 2.6% active;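 active = activation above the screen-wide mean activation plus 3 SD, cut at about 130% in these data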;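 note: raw ratio to IFN-gamma control signal so 100% means no change and 0% no light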
FLuc stim CS – firefly luciferase counter-screen for stimulation assays | P08659 | ATPlite luciferase biochemical, luminescence, 10 min; 0 = ATP-free wells, 1 = DMSO control | activation factor at 10 µM | 200,000 tested, under 10 active;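 active = luciferase activation factor, scaled between plate controls, of at least 2 with compound at 10 µM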
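assay system = Luciferase/luciferin detection reagent, cell-free biochemical luciferase assay | also added = ATP substrate | times = 10 min post-reagent at room temperature | measured by = luminescence from luciferase reaction | measure = luciferase activation, seen as luminescence increase over controls | benchmarks = low control with PBS replacing ATP, high control enzyme plus ATP without compound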
NF-kB expr up – raises NF-kB expression in human neuronal cells. AID 1239. 190,000 tested, 1.6% active. fold change at 12.5 µM. NF-kB reporter expression; hits give high values; in the data active = fold change above about 3.3
STAT1 activ conf – confirmation of STAT1 signaling activators. 1,200 tested, 97% active. AID 1262. activation (% of control), % at 5.7 µM. shares compounds with STAT1 act. NIH 3T3 STAT1-luciferase reporter, IFN-gamma potentiation, luminescence; 100% = IFN-gamma EC80 alone, no compound;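 active = activation above a set limit carried over from the earlier primary STAT1 screen, cut at about 140% in these data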;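 note: simple ratio to median IFN-gamma plus DMSO wells so 0% means no light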
NFkB act STAT1ct – counter-screen for STAT1 activators: NF-kappaB activation; shares compounds with STAT1 act; HEK293T NF-kB luciferase reporter, TNF-alpha stimulated, luminescence; 100% = TNF-alpha with vehicle only; activation (% of control), % at 5.7 µM; 1,200 tested, 43% active; AID 1306;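 active = activation above the mean of solvent-only control wells plus 3 SD, set per campaign, cut at about 130% in these data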;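 note: TNF-alpha given at a submaximal dose yielding about 80% of full reporter signal; values are well signal over median control so 100% means no change and 0% no light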
STAT3 act 2 – activates human STAT3, counter-screen to STAT1 activators. activation (% of control), % at 5.7 µM. 1,200 tested, 46% active. U3A cells STAT3-luciferase reporter, IL-6, luminescence; cells lack STAT1; 100 = IL-6 alone, no compound effect. shares compounds with STAT1 act;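 active = activation above the solvent-only control well mean plus 3 SD, set per plate batch, cut at about 110% in these data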;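 note: 0% = no luminescence and 100% = median IL-6 plus DMSO wells; higher means more STAT3 reporter activation so hits are non-selective activators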
* = called active by the depositor; · = no result shown. Hits are enriched below; roughly 3.9% of the tested compounds scored in any of these assays.

SMILES	APP 5'UTR act	Rad51 HR inh	FLuc inh counter	STAT1 act	FLuc stim CS	NF-kB expr up	STAT1 activ conf	NFkB act STAT1ct	STAT3 act 2
CC(=O)c1cccc(NC(=O)C(C)N2CCc3ccccc3C2)c1 (stereo not drawn)	·	2	·	·	·	·	·	·	·
Clc1cccc(Nc2ncnc3ccc(Br)cc23)c1	8	4	-5	100	1.1	0.68	·	·	·
CCOC(=O)c1sc(N/N=C/c2ccccc2)nc1C	134	-10	16	152*	0.8	2.6	183*	134*	107
c1ccc2oc(-c3ccc4nc[nH]c4c3)nc2c1	138*	0	68*	151*	0.3	5.2*	205*	135*	97
O=C(Nc1ccc2c(c1)CCC2)c1ccc(F)cc1	197*	-8	70*	174*	0.3	8.5*	233*	114	87
CC1CCc2c(sc(/N=C/c3cccnc3)c2C(N)=O)C1 (stereo not drawn)	·	11	·	·	·	·	·	·	·
N#C/C(=C/c1ccco1)c1nc2ccccc2s1	186*	-18	70*	165*	0.3	8.1*	226*	131	140*
Cc1ccc(/C=N/Nc2nc3ccccc3s2)o1	167*	4	60*	154*	0.4	6.4*	264*	107	129*
NC(=O)c1cccnc1Nc1ccccc1F	-7	11	3	97	1	1.4	·	·	·
COc1cccc(-c2nc(-c3cccs3)no2)c1	·	-5	·	·	·	·	·	·	·
Cc1ccc(NC(=O)Nc2cnc3ccccc3c2)cc1	198*	6	9	181*	0.9	3	193*	129	111*
COC(=O)c1cn[nH]c1NC(=S)Nc1ccc(C)cc1Cl	169*	·	54*	170*	0.5	1.5	307*	127	98
N#C/C(=C\c1ccc(N2CCOCC2)o1)C(=O)NCCc1ccccc1	30	-317	1	104	1	0.96	·	·	·
CCN(CC)c1ccc(/C=N/N2CCN(Cc3ccccc3)CC2)c(O)c1	7	-3	-4	97	1	1.3	·	·	·
Cc1cnc(NC(=O)COc2ccccc2)s1	168*	2	21	166*	0.8	4.3*	179*	130	101
O=C(NC(=S)Nc1ccc(F)cc1)c1ccc2c(c1)OCCO2	213*	-7	34	152*	0.7	2.1	211*	130	101
CN(C)c1ccc(C(=O)NC2(N3CCC3=O)CCCC2)cc1	13	-1	-2	95	1	1	·	·	·
Brc1ccccc1-n1nnc(-c2cccnc2)n1	-2	4	9	126	0.9	1.8	·	·	·
O=C(Nc1ccc2c(c1)CCC2)c1c(F)cccc1Cl	100	-3	5	175*	1	4.2*	196*	140*	112*
CNC(=O)CSc1nnc(-c2ccccc2F)n1CCc1ccccc1	·	-9	·	·	·	·	·	·	·
CCCC(=O)Nc1nc2ccc(NC(=O)c3ccc(Br)o3)cc2s1	-7	10	-8	98	1.1	0.58	·	·	·
COc1ccc(Cn2c(C3CC3)nc3ccc(NC(C)=O)cc3c2=O)cc1	142*	7	3	169*	1	4.3*	213*	143*	134*
Brc1ccccc1OCCCn1cnc2ccccc21	73	-6	20	158*	0.8	6.7*	186*	138*	107
O=C(CCS(=O)(=O)c1ccccc1)Nc1ccc(-c2nc3ccccc3s2)cc1	170*	-4	0	165*	1	7.2*	240*	113	89
CCOCC(=O)Nc1nc2ccc(OCC)cc2s1	84	-4	24	152*	0.8	2.8	167*	125	101
SMILES	APP 5'UTR act	Rad51 HR inh	FLuc inh counter	STAT1 act	FLuc stim CS	NF-kB expr up	STAT1 activ conf	NFkB act STAT1ct	STAT3 act 2
O=C(COc1ccc(Cl)cc1Cl)Nc1c(-c2cccs2)nc2ccccn12	-16	3	-3	106	1	0.7	·	·	·
COc1ccc(Nc2nc3ccccc3s2)cc1	164*	12	21	159*	0.8	7.2*	224*	143*	106
COc1ccc(Nc2ccccc2N)cc1	2	-29	2	108	1	1.1	·	·	·
N/C(=N\OC(=O)c1cccs1)c1ccccc1	83	·	94*	156*	0.1	1.9	161*	129	105
COc1cccc(-c2cn3nc4c(nc3n2)CCCC4)c1	170*	-12	68*	160*	0.3	3.6*	191*	111	89
OCCNc1c2ccccc2nc2ccccc12	6	11	-4	158*	1	0.92	159*	133	117*
c1cncc(-c2nc3cc4ccccc4cc3[nH]2)c1	154*	2	82*	156*	0.2	2.9	226*	126	103
N#C/C(=C(/O)COc1ccccc1)c1nc2ccccc2s1	35	8	10	93	0.9	1.3	·	·	·
O=c1c2ccccc2nnn1CSc1ccccc1F	152*	12	25	160*	0.8	4.7*	198*	115	103
Cc1cc(C(=O)CN2C(=O)NC(CC(C)C)C2=O)c(C)n1-c1ccccc1F (stereo not drawn)	70	16	10	153*	0.9	2.2	183*	135*	131*
CC1(C)CC(=O)c2sc(NC(=O)C(C)(C)C)nc2C1	29	·	12	120	0.9	1.6	·	·	·
COc1cc(OC)cc(C(=O)NC2=NCCS2)c1	-2	-1	40	104	0.6	1.2	·	·	·
Cc1ccc(/C(N)=N/OC(=O)c2cccs2)cc1	·	-2	74*	164*	0.3	1.1	188*	142*	116*
COc1ccc(/C=C(\C#N)C(=O)OCCNC(=O)c2ccncc2)cc1	1	-4	-6	98	1.1	0.98	·	·	·
COc1ccc(-c2nc3ccc([N+](=O)[O-])cc3[nH]2)cc1	160*	0	44	182*	0.6	8.7*	251*	131	98
COc1ccc(/C=N/NS(C)(=O)=O)c(OC)c1	18	4	1	101	1	1.2	·	·	·

Screens deposited in PubChem by several laboratories.
